Laboratory results reported in ChEMBL document CHEMBL1139342, “Antibacterial 5'-O-(N-dipeptidyl)-sulfamoyladenosines” (2009).
Where a SMILES comes first, the peptide text is derived from it. The star is where a group is joined. AspNHSO2(5'-O-Ado) = Nc1ncnc2c1ncn2[C@@H]1O[C@H](COS(=O)(=O)NC(=O)[C@H](CC(=O)O)N*)[C@@H](O)[C@H]1O

Key:
Type in all cases: functional
Staphylococcus aureus [1] = assay: Antibacterial activity against Staphylococcus aureus ATCC 25923 at 30 nmol after 16 to 20 hrs
Method in brief: (§1)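 Agar overlay diffusion assay: soft Mueller–Hinton agar (0.75% agar) seeded with bacteria poured over Mueller–Hinton agar (1.5% agar). Once set, 5 µL drops of compound in milliQ water were applied (30 nmol per drop, or 1.2 nmol for the reference compound) and allowed to dry. Plates were incubated at 37 °C for 16–20 h. Inhibition zone area was read in mm², triplicate per compound–dose.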

Enterococcus faecalis [2] = assay: Antibacterial activity against Enterococcus faecalis ATCC 29212 at 30 nmol after 16 to 20 hrs; method in brief: as §1
Escherichia coli [3] = assay: Antibacterial activity against wild type Escherichia coli at 30 nmol after 16 to 20 hrs; method in brief: as §1
Escherichia coli [4] = assay: Antibacterial activity against Escherichia coli delta ABN mutant lacking peptidase A, B, N at 30 nmol after 16 to 20 hrs
Method in brief: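 Agar diffusion test. A soft Mueller–Hinton agar lawn (0.75% agar) seeded with bacteria was poured over Mueller–Hinton agar (1.5% agar). Once the agar set, 5 µL drops of compound in milliQ water (30 nmol per drop) were applied and left to dry. Plates were incubated at 37 °C for 16–20 h. Inhibition zone area was recorded in mm² as mean ± SD of triplicates.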

Staphylococcus aureus [5] = assay: Antibacterial activity against Staphylococcus aureus ATCC 25923 at 1.2 nmol after 16 to 20 hrs; method in brief: as §1
Enterococcus faecalis [6] = assay: Antibacterial activity against Enterococcus faecalis ATCC 29212 at 1.2 nmol after 16 to 20 hrs; method in brief: as §1
Escherichia coli [7] = assay: Antibacterial activity against wild type Escherichia coli at 1.2 nmol after 16 to 20 hrs; method in brief: as §1

Structure (SMILES)	inhibition zone (IZ) (Staphylococcus aureus [1])	inhibition zone (IZ) (Enterococcus faecalis [2])	inhibition zone (IZ) (Escherichia coli [3])	inhibition zone (IZ) (Escherichia coli [4])	inhibition zone (IZ) (Staphylococcus aureus [5])	inhibition zone (IZ) (Enterococcus faecalis [6])	inhibition zone (IZ) (Escherichia coli [7])
CSCC[C@H](N)C(=O)N[C@@H](Cc1c[nH]c2ccccc12)C(=O)NS(=O)(=O)OC[C@H]1O[C@@H](n2cnc3c(N)ncnc32)[C@H](O)[C@@H]1O	0 mm2	0 mm2	0 mm2	–	–	–	–
C[C@H](N)C(=O)N[C@@H](Cc1c[nH]c2ccccc12)C(=O)NS(=O)(=O)OC[C@H]1O[C@@H](n2cnc3c(N)ncnc32)[C@H](O)[C@@H]1O	0 mm2	0 mm2	0 mm2	–	–	–	–
Nc1ncnc2c1ncn2[C@@H]1O[C@H](COS(=O)(=O)NC(=O)[C@H](Cc2c[nH]c3ccccc23)NC(=O)[C@@H]2CCCN2)[C@@H](O)[C@H]1O	0 mm2	0 mm2	0 mm2	–	–	–	–
CC(C)C[C@H](NC(=O)[C@H](C)N)C(=O)NS(=O)(=O)OC[C@H]1O[C@@H](n2cnc3c(N)ncnc32)[C@H](O)[C@@H]1O	0 mm2	24.2 mm2	0 mm2	–	–	–	–
Nc1ncnc2c1ncn2[C@@H]1O[C@H](COS(=O)(=O)NC(=O)[C@@H](N)CC(=O)O)[C@@H](O)[C@H]1O	0 mm2	21.3 mm2	26.8 mm2	28.3 mm2	–	–	–
CSCC[C@H](NC(=O)[C@H](C)N)C(=O)NS(=O)(=O)OC[C@H]1O[C@@H](n2cnc3c(N)ncnc32)[C@H](O)[C@@H]1O	0 mm2	0 mm2	0 mm2	–	–	–	–
CSCC[C@H](N)C(=O)NS(=O)(=O)OC[C@H]1O[C@@H](n2cnc3c(N)ncnc32)[C@H](O)[C@@H]1O	18.7 mm2	0 mm2	26.8 mm2	40.4 mm2	–	–	–
Nc1ncnc2c1ncn2[C@@H]1O[C@H](COS(=O)(=O)NC(=O)[C@@H](N)Cc2c[nH]c3ccccc23)[C@@H](O)[C@H]1O	0 mm2	0 mm2	0 mm2	–	–	–	–
CSCC[C@H](N)C(=O)N[C@@H](C)C(=O)NS(=O)(=O)OC[C@H]1O[C@@H](n2cnc3c(N)ncnc32)[C@H](O)[C@@H]1O	59 mm2	76.1 mm2	26.8 mm2	0 mm2	–	–	–
CSCC[C@H](N)C(=O)N[C@@H](CC(C)C)C(=O)NS(=O)(=O)OC[C@H]1O[C@@H](n2cnc3c(N)ncnc32)[C@H](O)[C@@H]1O	0 mm2	33.3 mm2	0 mm2	–	–	–	–
CC(C)C[C@H](NC(=O)[C@@H](N)CCCCN)C(=O)NS(=O)(=O)OC[C@H]1O[C@@H](n2cnc3c(N)ncnc32)[C@H](O)[C@@H]1O	0 mm2	0 mm2	0 mm2	–	–	–	–
CSCC[C@H](NC(=O)[C@@H]1CCCN1)C(=O)NS(=O)(=O)OC[C@H]1O[C@@H](n2cnc3c(N)ncnc32)[C@H](O)[C@@H]1O	0 mm2	0 mm2	0 mm2	–	–	–	–
C[C@H](N)C(=O)N[C@@H](C)C(=O)NS(=O)(=O)OC[C@H]1O[C@@H](n2cnc3c(N)ncnc32)[C@H](O)[C@@H]1O	0 mm2	56.9 mm2	25.3 mm2	0 mm2	–	–	–
CSCC[C@H](NC(=O)[C@@H](N)CCSC)C(=O)NS(=O)(=O)OC[C@H]1O[C@@H](n2cnc3c(N)ncnc32)[C@H](O)[C@@H]1O	0 mm2	83.9 mm2	0 mm2	–	–	–	–
Nc1ncnc2c1ncn2[C@@H]1O[C@H](COS(=O)(=O)NC(=O)[C@H](Cc2ccccc2)NC(=O)[C@@H](N)Cc2ccccc2)[C@@H](O)[C@H]1O	0 mm2	26.8 mm2	18.4 mm2	19.6 mm2	–	–	–
NCCCC[C@H](N)C(=O)N[C@@H](Cc1c[nH]c2ccccc12)C(=O)NS(=O)(=O)OC[C@H]1O[C@@H](n2cnc3c(N)ncnc32)[C@H](O)[C@@H]1O	0 mm2	0 mm2	0 mm2	–	–	–	–
CC(C)C[C@H](NC(=O)[C@@H](N)CCC(=O)O)C(=O)NS(=O)(=O)OC[C@H]1O[C@@H](n2cnc3c(N)ncnc32)[C@H](O)[C@@H]1O	0 mm2	0 mm2	0 mm2	–	–	–	–
CSCC[C@H](N)C(=O)N[C@@H](CC(=O)O)C(=O)NS(=O)(=O)OC[C@H]1O[C@@H](n2cnc3c(N)ncnc32)[C@H](O)[C@@H]1O	0 mm2	63.7 mm2	12.6 mm2	31.5 mm2	–	–	–
CC(C)C[C@H](NC(=O)[C@@H]1CCCN1)C(=O)NS(=O)(=O)OC[C@H]1O[C@@H](n2cnc3c(N)ncnc32)[C@H](O)[C@@H]1O	0 mm2	0 mm2	0 mm2	–	–	–	–
C[C@H](NC(=O)[C@@H]1CCCN1)C(=O)NS(=O)(=O)OC[C@H]1O[C@@H](n2cnc3c(N)ncnc32)[C@H](O)[C@@H]1O	0 mm2	0 mm2	18.4 mm2	0 mm2	–	–	–
CSCC[C@H](N)C(=O)N[C@@H](CCCNC(=N)N)C(=O)N[C@H](C(=O)NCC(=O)N[C@@H](CC(N)=O)C(=O)N[C@@H](C)C(=O)N[C@@H](CC(=O)O)C(=O)NS(=O)(=O)OC[C@H]1O[C@@H](n2cnc3c(N)ncnc32)[C@H](O)[C@@H]1O)[C@@H](C)O (H-MRTGNA-{AspNHSO2(5'-O-Ado)})	–	–	–	–	0 mm2	0 mm2	46.7 mm2
C[C@H](N)C(=O)NS(=O)(=O)OC[C@H]1O[C@@H](n2cnc3c(N)ncnc32)[C@H](O)[C@@H]1O [ALASA]	35 mm2	44.7 mm2	46.3 mm2	42.3 mm2	–	–	–
CC(C)C[C@H](N)C(=O)NS(=O)(=O)OC[C@H]1O[C@@H](n2cnc3c(N)ncnc32)[C@H](O)[C@@H]1O [LEUSA]	0 mm2	26.9 mm2	25.4 mm2	66 mm2	–	–	–
C/C(=C\C(=O)OCCCCCCCCC(=O)O)C[C@@H]1OC[C@H](C[C@@H]2O[C@H]2[C@@H](C)[C@H](C)O)[C@@H](O)[C@H]1O [MUPIROCIN]	>490.93 mm2	89.4 mm2	38.5 mm2	52.7 mm2	–	–	–
Nc1ncnc2c1ncn2[C@@H]1O[C@H](COS(=O)(=O)NC(=O)[C@@H](N)Cc2ccccc2)[C@@H](O)[C@H]1O [PHESA]	0 mm2	40.4 mm2	38.5 mm2	52.7 mm2	–	–	–
